# A selection: hits, their analogues and other compounds. The true share with any hit is near 1.2%.
# Diaphorase act: compounds boosting diaphorase resazurin reduction – biochemical, uHTS, resorufin fluorescence, counter-screen for diaphorase-coupled primary assays, primary screen; Diaphorase/resazurin coupled assay, 16 min; active compounds read high; 1 = vehicle wells, 0 = NADH-free wells; activation factor at 20 µM; 0.005% of 190,000 active; AID 1229, 2008;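 active means diaphorase activity raised at least twofold by the compound at 20 µM; inactive means activation factor below 2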
#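 Measured by – red resorufin fluorescence at 544/590 nm excitation/emission · Test system – Clostridium kluyveri diaphorase, purified enzyme · Incubation – reaction time 16 min, room temperature · Buffer or medium – 50 mM HEPES pH 7.4 with 4.542 mM MgCl2, 0.005% Tween 20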
# PfGluPho inh: PfG6PD enzyme inhibitors, primary screen, biochemical, fluorescence intensity, uHTS | 0.78% of 350,000 active | AID 504690, 2011 | PfGluPho enzyme, NADPH resazurin-diaphorase fluorescence | glucose-6-phosphate dehydrogenase-6-phosphogluconolactonase (Plasmodium falciparum 3D7) | inhibition, % at 20 µM;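 active means inhibition reaching at least a set limit at 20 µM in the primary screen, cut at about 59% in these data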
# Diaph inh CS: diaphorase inhibitors and chemical oxidizers, primary screen, counter-screen for diaphorase-coupled primary assays, biochemical, uHTS, resorufin fluorescence | diaphorase resazurin-to-resorufin fluorescence, NADH, 16 min; bacterial (C. kluyveri) enzyme, not human | inhibition, % at 20 µM | 0.69% of 190,000 active;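 active means primary screen inhibition at 20 µM above a set limit, cut at about 50% in these data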
#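 Assay system: diaphorase enzyme from Clostridium kluyveri; Input: enzyme working solution with 0.14 U/mL diaphorase; Timing: 16 min at room temperature; Technique: resorufin fluorescence, excitation 544 nm, emission 590 nm; Benchmarks: positive control minus NADH, DMSO neutral control.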
# G6PDH CS: L. mesenteroides G6PDH inhibitors, counter-screen for G6PDH-coupled screening assays, biochemical, Leuconostoc mesenteroides enzyme | glucose-6-phosphate dehydrogenase [Leuconostoc mesenteroides] | Purified L. mesenteroides G6PDH, diaphorase/resazurin coupled fluorescence, 45 min | inhibition, % at 5 µM | 0.12% of 200,000 active | AID 1020, 2008; in the data active means inhibition above about 50%
# HKDC1 inhibitor: HKDC1 hexokinase inhibitors, primary screen, biochemical, fluorescence, uHTS; Q2TB90; AID 493160, 2011; recombinant HKDC1, G6PDH/diaphorase resazurin coupled fluorescence; inhibition, % at 20 µM; 0.16% of 340,000 active;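 active means inhibition above about 35% when tested at 20 µM, limit read from the data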
# Target sequence (Q2TB90 whole entry, looked up): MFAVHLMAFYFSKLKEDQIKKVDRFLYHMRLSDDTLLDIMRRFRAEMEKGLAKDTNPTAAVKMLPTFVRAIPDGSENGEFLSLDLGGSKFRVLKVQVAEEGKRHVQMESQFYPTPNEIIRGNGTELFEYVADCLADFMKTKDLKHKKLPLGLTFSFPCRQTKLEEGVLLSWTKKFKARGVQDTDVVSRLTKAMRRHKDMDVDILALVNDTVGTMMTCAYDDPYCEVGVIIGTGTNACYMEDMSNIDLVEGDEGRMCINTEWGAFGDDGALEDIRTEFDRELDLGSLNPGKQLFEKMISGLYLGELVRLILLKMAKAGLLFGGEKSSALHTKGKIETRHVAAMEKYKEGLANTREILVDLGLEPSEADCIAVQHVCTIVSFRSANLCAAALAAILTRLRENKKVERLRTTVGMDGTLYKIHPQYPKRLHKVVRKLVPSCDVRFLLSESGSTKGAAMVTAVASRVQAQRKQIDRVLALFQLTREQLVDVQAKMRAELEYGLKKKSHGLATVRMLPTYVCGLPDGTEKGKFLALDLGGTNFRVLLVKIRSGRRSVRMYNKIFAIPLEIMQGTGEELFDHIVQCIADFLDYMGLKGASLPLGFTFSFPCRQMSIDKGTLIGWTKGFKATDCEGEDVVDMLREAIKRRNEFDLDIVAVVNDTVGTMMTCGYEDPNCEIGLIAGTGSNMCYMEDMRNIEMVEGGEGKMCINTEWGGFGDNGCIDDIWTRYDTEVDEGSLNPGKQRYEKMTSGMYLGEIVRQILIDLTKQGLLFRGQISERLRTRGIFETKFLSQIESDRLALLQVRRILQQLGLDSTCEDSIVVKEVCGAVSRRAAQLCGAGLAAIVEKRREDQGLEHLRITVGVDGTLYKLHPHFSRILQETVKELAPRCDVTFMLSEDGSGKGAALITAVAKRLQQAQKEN
#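 Test system: HK5 enzyme. Quantity: 5 µg/mL HK5 final. Reagent: glucose and ATP substrates. Schedule: 90 min reaction incubation at room temperature, dark. Technique: resazurin-to-resorufin fluorescence via G6PDH and diaphorase coupling, 525/613 nm. Control set: DMSO wells with and without enzyme mix.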
# A number is an active result; . = inactive; / = no result shown.
SMILES,Diaphorase act,PfGluPho inh,Diaph inh CS,G6PDH CS,HKDC1 inhibitor
N#C/C(=C\c1ccc(O)c([N+](=O)[O-])c1)c1nc2ccccc2s1,.,.,97,.,.
CCCNC(=O)N(C)C[C@@H]1Oc2ncc(-c3ccncc3)cc2C(=O)N([C@H](C)CO)C[C@@H]1C,/,.,/,/,/
C/C(=N/NC(=O)c1cc(O)c(O)c(O)c1)c1ccc([N+](=O)[O-])cc1,.,.,75,.,.
CCOc1cc2c3c(c1)C(C)=CC(C)(C)N3C(=O)C2=O,.,.,.,.,.
CC12CCC(C(=O)N(CSC(=S)N/N=C\c3ccccc3)C1=O)C2(C)C (configuration not stated),.,.,58,.,.
COc1cc(/C=C(\C#N)c2nc3ccccc3s2)cc([N+](=O)[O-])c1O,.,.,85,.,.
COc1cccc(S(=O)(=O)N(C)C[C@@H]2OCc3cnnn3CCCC(=O)N([C@@H](C)CO)C[C@H]2C)c1,/,.,/,/,/
CCOC(=O)C1=C(O)/C(=C/c2ccc(OCC(=O)O)c(OCC)c2)SC1=Nc1ccc(C)cc1,.,.,62.1,.,.
O=C(Nc1ccccc1)c1ccc2ccccc2n1,.,.,.,.,.
Cc1cc2c(=O)[nH]c(N)nc2[nH]1,/,.,/,/,/
CCN(Cc1ccncc1)Cc1c(O)ccc2ccccc12,.,.,64,.,.
Cc1cc(SCC(=O)c2ccc(O)c(O)c2)nc2ccccc12,.,.,50,.,.
CC(C)c1nc2sc3c(SCCN(C)C)ncnc3c2c2c1CCC2,/,.,/,/,.
CCOP(=O)(OCC)c1nc(/C=C/c2ccccc2)oc1NCc1ccc(OC)cc1,.,.,51.9,.,.
CCc1cc2c(=O)n(-c3ccccc3)c(=S)[nH]c2s1,.,.,81,.,.
O=C1/C(=C/c2ccc(O)c(O)c2)SC(=S)N1Nc1ccccc1,.,.,56.1,.,.
Cc1ccc(S(=O)(=O)Nc2ccccc2C(=O)Nc2nc(-c3ccc(F)cc3)cs2)cc1,.,.,.,.,.
COc1ccc(OCC(O)CNCCOc2ccccc2OC)c(C(C)(C)C)c1 (configuration not stated),/,.,/,/,.
COc1ccc(C(=O)N2CCN(Cc3cc(OC)c(O)c(OC)c3)CC2)cc1OC,.,.,.,55,.
COc1cccc2c(=O)c3c([nH]c12)OC(C)(C)C3,/,.,/,/,.
Nc1c(N2CCCC2)cc(Cl)c2nonc12,.,.,62,57,.
CCCCNC1=CC(=O)C(=O)c2ccccc21,/,.,/,60,.
CN(CC(=O)Nc1cccc(F)c1)C(=O)CNS(=O)(=O)c1ccc(N(C)C)c([N+](=O)[O-])c1,/,.,/,/,.
CN=c1sc(C(=O)Nc2ccccc2)c(C)n1C,.,.,.,.,.
CC(=O)Oc1c(C)cc(O)c2ccccc12,.,/,.,50.6,/
SMILES,Diaphorase act,PfGluPho inh,Diaph inh CS,G6PDH CS,HKDC1 inhibitor
O=C1/C(=C/C=C/c2ccco2)SC(=S)N1NS(=O)(=O)c1ccccc1,/,.,/,/,.
COc1ccc2[nH]cc(CCNS(=O)(=O)c3ccc(C)cc3)c2c1,/,.,/,/,.
CC(=O)c1cc2c(O)c(O)ccc2o1,.,.,73.5,54.5,.
COC(=O)C(Cc1ccccc1)NC(=O)CCCC(=O)NCc1cccc(OC)c1 (configuration not stated),/,.,/,/,.
CC(C)c1ccc(NC2CCCN(C(=O)CN3CCCCC3=O)C2)cc1 (configuration not stated),/,.,/,/,/
[N-]=[N+]=NC[C@H](Cc1ccccc1)N1CCN(Cc2ccccc2)CCC1=O,/,.,/,/,.
CCCN(C(=O)CSc1nnc(-c2ccc3c(c2)OCO3)o1)C1CCS(=O)(=O)C1 (configuration not stated),/,.,/,/,/
CCOP(=O)(OCC)c1nc(/C=C/c2ccccc2)oc1NCc1ccccc1,.,.,54.1,.,.
Cc1ccc(C(=O)Oc2csc(=S)n2C(=O)c2ccc(C)cc2)cc1,.,60,.,.,.
CCN(C(=O)c1coc(=O)c(Br)c1)c1ccc2c(c1)OCO2,.,.,66,.,.
O=C(/C(=N/N=C/c1ccc(O)c(O)c1O)c1ccccc1)c1ccccc1,.,.,61.5,.,.
